From ChEMBL document CHEMBL1833955, “Optimization of (arylpiperazinylbutyl)oxindoles exhibiting selective 5-HT₇ receptor antagonist activity” (J Med Chem, 2011) come the findings set out here.

Series [1] concerns the target 5-hydroxytryptamine receptor 7 (Homo sapiens, UniProt P34969). The experiment in a line: Displacement of [3H]CT from human 5-HT7 receptor expressed in CHO cells by scintillation spectrometry. In kind it is cell-based. A digest of the protocol: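 Cloned human 5-HT7 receptor from CHO cells, run under the supplier's recommended conditions with [3H]CT. Nonspecific binding with 25 μM clozapine. Ended by GF/C filtration, then scintillation counting. Ki taken from two nine-concentration displacement curves run in triplicate, single-site fit.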
In general terms: Loss of bound radioactivity is the signal in a displacement assay; it reports binding, not function.

The target of series [2] is T1, 5-hydroxytryptamine receptor 1A (Rattus norvegicus, UniProt P19327).
T1 sequence (P19327 whole entry): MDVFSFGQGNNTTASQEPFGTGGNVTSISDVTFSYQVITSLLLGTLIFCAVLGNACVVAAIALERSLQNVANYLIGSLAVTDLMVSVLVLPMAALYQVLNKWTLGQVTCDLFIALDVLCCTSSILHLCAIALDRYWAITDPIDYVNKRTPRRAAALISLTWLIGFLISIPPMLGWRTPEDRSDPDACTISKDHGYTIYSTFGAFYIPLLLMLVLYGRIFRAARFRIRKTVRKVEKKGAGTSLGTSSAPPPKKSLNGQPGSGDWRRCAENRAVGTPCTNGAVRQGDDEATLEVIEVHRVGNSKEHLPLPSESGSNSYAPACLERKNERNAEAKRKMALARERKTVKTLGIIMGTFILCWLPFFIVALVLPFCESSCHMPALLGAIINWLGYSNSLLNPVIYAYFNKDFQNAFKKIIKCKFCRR
The experiment in a line: Displacement of [3H]8-OH-DPAT from 5-HT1A receptor in rat frontal cortex membrane after 45 mins by scintillation counting. In kind it is cell membranes. A digest of the protocol: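 Membranes from adult rat frontal cortex, prepared in 50 mM Tris-HCl pH 7.7 with washes and a 37 °C preincubation. Incubation buffer: 6.66 mM CaCl2, 16.66 μM pargyline, 0.166% ascorbic acid. Ligand 1.5 nM [3H]8-OH-DPAT; 10 μM 5-HT defines nonspecific binding. 45 min at 25 °C, GF/B filtration, scintillation counting. Triplicates; Ki from two nine-point curves, single-site fit.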

The target of series [3] is T2, Adrenergic receptor alpha-1 (Rattus norvegicus, UniProt P15823+P23944+P43140).
T2 sequence (P15823 whole entry): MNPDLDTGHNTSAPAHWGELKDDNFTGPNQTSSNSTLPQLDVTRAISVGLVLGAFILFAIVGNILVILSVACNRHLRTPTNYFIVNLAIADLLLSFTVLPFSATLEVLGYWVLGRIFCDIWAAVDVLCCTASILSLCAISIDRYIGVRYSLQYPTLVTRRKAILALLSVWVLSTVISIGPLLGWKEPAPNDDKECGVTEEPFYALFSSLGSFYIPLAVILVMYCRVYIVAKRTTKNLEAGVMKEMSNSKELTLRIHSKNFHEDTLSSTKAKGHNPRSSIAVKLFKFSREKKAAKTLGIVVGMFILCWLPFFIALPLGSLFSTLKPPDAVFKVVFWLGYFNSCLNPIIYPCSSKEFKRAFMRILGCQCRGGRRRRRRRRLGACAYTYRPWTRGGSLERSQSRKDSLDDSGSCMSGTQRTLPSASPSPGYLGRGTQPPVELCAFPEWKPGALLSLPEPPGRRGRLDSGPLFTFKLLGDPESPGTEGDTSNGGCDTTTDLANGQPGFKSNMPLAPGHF
T2 sequence (P23944 whole entry): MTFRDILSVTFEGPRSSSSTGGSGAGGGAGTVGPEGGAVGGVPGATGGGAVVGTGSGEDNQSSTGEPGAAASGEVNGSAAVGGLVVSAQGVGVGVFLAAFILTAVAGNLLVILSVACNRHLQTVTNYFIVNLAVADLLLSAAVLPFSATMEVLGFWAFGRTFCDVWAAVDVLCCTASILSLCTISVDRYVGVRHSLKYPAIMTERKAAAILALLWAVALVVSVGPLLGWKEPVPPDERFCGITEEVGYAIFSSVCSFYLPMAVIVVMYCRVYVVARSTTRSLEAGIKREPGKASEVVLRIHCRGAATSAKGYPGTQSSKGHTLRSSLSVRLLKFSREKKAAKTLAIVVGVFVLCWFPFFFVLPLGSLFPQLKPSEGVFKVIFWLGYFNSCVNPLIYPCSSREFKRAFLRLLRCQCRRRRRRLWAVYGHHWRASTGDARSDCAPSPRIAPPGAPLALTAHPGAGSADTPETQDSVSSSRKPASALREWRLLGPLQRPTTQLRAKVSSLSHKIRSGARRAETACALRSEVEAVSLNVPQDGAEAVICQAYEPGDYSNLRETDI
T2 sequence (P43140 whole entry): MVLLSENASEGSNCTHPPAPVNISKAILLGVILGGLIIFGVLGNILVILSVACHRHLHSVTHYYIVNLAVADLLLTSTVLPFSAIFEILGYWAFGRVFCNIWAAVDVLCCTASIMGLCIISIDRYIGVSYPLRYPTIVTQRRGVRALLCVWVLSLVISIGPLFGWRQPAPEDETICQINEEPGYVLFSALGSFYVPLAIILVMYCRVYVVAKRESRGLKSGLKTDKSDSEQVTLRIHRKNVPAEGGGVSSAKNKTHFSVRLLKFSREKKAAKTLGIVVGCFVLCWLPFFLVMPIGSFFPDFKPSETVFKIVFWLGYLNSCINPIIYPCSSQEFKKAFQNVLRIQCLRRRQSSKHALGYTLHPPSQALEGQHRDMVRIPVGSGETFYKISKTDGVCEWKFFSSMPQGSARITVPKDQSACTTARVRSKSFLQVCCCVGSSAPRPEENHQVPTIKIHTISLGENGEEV
Kind of series: Displacement of [3H]prazosin from alpha1-adrenergic receptor in rat frontal cortex membrane after 45 mins by scintillation spectrometry. In kind it is cell membranes. In short, it runs like this: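 Rat frontal cortex tissue frozen on dry ice, homogenised in 50 mM Tris-HCl pH 7.7 and washed by centrifugation. [3H]prazosin at 0.6 nM; 10 μM prazosin defines nonspecific binding. 45 min at 25 °C, GF/B filtration, scintillation counting. Triplicates; Ki from two nine-concentration curves fitted to a single-site model.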

The target of series [4] is T3, 5-hydroxytryptamine receptor 1A (Rattus norvegicus) (UniProt P19327).
T3 sequence (whole entry): T1 sequence (P19327 whole entry)
The experiment in a line: Displacement of [3H]8-OH-DPAT from 5-HT1A receptor in rat frontal cortex membrane at 10^-7 M after 45 mins by scintillation counting. In kind it is cell membranes.

Series [5] can be described thus: Selectivity ratio of Ki for 5-HT1A receptor in rat frontal cortex membrane to Ki for human 5-HT7 receptor. In kind it is cell membranes.
A short description of series [6]: Selectivity ratio of Ki for alpha1-adrenergic receptor in rat frontal cortex membrane to Ki for human 5-HT7 receptor. In kind it is cell membranes.
Series [7] is described as follows: Metabolic stability in rat liver microsomes after 60 mins by HPLC-MS/MS analysis. In kind it is ADME, Microsome. Particulars: read-out: Stability. A digest of the protocol:
(§1)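 Test compound at 100 nM final incubated with rat or human liver microsomes (0.33 mg/mL) at 37 °C for 0, 5, 15, 30 and 60 min. Buffer Tris-HCl pH 7.4 with Mg2+ and BSA. Reaction started with NADPH and stopped with ice-cold MeOH. Parent compound measured by HPLC-MS/MS, positive-ion MRM.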
Background: Microsomes from liver hold many membrane-bound enzymes, among them those of drug oxidation.

Series [8] in a line: Metabolic stability in human liver microsomes after 60 mins by HPLC-MS/MS analysis. In kind it is ADME, Microsome. Particulars: read-out: Stability. In short, it runs like this: as §1

Sequence of 5-hydroxytryptamine receptor 7 (P34969 whole entry): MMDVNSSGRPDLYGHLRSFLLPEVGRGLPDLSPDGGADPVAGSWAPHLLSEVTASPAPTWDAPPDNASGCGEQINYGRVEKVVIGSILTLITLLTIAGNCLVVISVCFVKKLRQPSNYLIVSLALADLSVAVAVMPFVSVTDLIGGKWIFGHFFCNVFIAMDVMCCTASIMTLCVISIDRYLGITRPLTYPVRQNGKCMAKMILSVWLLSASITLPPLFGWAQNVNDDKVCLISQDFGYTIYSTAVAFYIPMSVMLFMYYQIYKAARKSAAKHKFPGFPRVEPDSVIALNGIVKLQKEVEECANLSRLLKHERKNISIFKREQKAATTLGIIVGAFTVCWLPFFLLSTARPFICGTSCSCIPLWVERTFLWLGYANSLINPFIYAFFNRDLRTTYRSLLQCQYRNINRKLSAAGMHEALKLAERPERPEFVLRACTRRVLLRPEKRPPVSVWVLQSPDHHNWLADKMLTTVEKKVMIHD

Consider `O=C1Nc2ccccc2C1CCCCN1CCN(c2ccccn2)CC1` (centres undefined), for which the figures for the inhibitory constant (Ki) in series [1], in series [2] and in series [3] were 10.9 nM, 56 nM and 130 nM, respectively.

For the compound `O=C1Nc2ccccc2C1CCCCN1CC=C(c2cccc(C(F)(F)F)c2)CC1` (centres undefined), the Ki in series [1] turned out to be 11.1 nM; in series [2], 19 nM; in series [3] it was 310 nM.

On to `CCC1(CCCCN2CCN(c3cccc(F)c3)CC2)C(=O)Nc2ccccc21` (centres undefined), for which the values for the inhibition constant (Ki) in series [1] and in series [2] were 11 nM and 73 nM, respectively.

In the case of `CCC1(CCCCN2CCN(c3ccccc3OC)CC2)C(=O)Nc2ccccc21` (centres undefined), the Ki was determined as 9.8 nM in series [2] and 27 nM in series [3].

With `CCC1(CCCCN2CCN(c3cccc(Cl)c3)CC2)C(=O)Nc2ccc(F)cc21` (centres undefined), the inhibitory constant (Ki) in series [2] was 111 nM; in series [3], 46 nM.

Consider `O=C1Nc2cc(F)ccc2C1CCCCN1CC=C(c2cccc(Cl)c2)CC1` (centres undefined), for which affinity in series [1] was put at a Ki of 13 nM. The same compound came in with an inhibition in series [4] of 72%.

On to `CCC1(CCCCN2CCN(c3cccc(Cl)c3)CC2)C(=O)Nc2c1cc(Cl)c(F)c2Cl` (centres undefined), for which the inhibition constant Ki in series [1] worked out at 72 nM; in series [2], 680 nM; in series [3], 97 nM.

`CCC1(CCCCN2CC=C(c3ccc(F)cc3)CC2)C(=O)Nc2ccccc21` (centres undefined) registered an inhibition constant Ki in series [3] of 46 nM. The compound also came in with an inhibition in series [4] of 62%.

`O=C1Nc2cc(F)ccc2C1CCCCN1CCN(c2ccc(Cl)cc2)CC1` (centres undefined): the inhibition constant (Ki) in series [1] came out at 25 nM; in series [3] it was 55 nM. In series [4], this compound showed an inhibition of 6%.

On to `CCC1(CCCCN2CCN(c3ccccc3Cl)CC2)C(=O)Nc2ccccc21` (centres undefined), for which the Ki in series [1] was determined as 53 nM; in series [2], 30 nM; in series [3] it was 64 nM.

With `O=C1Nc2ccccc2C1CCCCN1CCN(c2ccc(Cl)cc2)CC1` (centres undefined), the results for the Ratio Ki in series [5] and in series [6] were 257 and 6, respectively. Moreover, the Ki was 7 nM in series [1] and 42 nM in series [3]. Further, the values for the remaining at 1 h in series [7] and in series [8] were 10% and 52%, respectively.

On to `O=C1Nc2cc(F)ccc2C1CCCCN1CCN(c2cccc(Cl)c2)CC1` (centres undefined), for which the Ki in series [1] was 6.7 nM; in series [2], 118 nM; in series [3], 12.5 nM.

`O=C1Nc2ccccc2C1CCCCN1CCN(c2ccccc2)CC1` (centres undefined): the inhibitory constant (Ki) in series [1] came to 16 nM; in series [2], 243 nM; in series [3] it was 22 nM.

For the compound `CCC1(CCCCN2CCN(c3cccc(C(F)(F)F)c3)CC2)C(=O)Nc2ccccc21` (centres undefined), the results for the Ki in series [1] and in series [2] were 5.1 nM and 36 nM, respectively.

Turning to `CCC1(CCCCN2CCN(c3ccc(Cl)cc3Cl)CC2)C(=O)Nc2ccccc21` (centres undefined), the values for the inhibition constant Ki in series [1] and in series [3] were 139 nM and 380 nM, respectively. Further, the Ratio Ki in series [6] amounted to 3. Moreover, the figures for the remaining at 1 h in series [7] and in series [8] were 17% and 28%, respectively. This compound also yielded an inhibition in series [4] of 11%.

Take `CCC1(CCCCN2CCC(c3ccc(F)cc3)CC2)C(=O)Nc2ccccc21` (centres undefined): the Ki in series [1] came to 6.9 nM; in series [3], 29 nM. In addition, the inhibition in series [4] was 11%.

As to `O=C1Nc2cc(F)ccc2C1CCCCN1CCN(c2ccccn2)CC1` (centres undefined), the Ki in series [1] is 16.8 nM; in series [2], 99 nM; in series [3], 33 nM.

Consider `O=C1Nc2ccccc2C1CCCCN1CCN(c2ccc(F)cc2)CC1` (centres undefined), for which the Ki in series [1] came out at 5 nM; in series [3] it was 14 nM. Also, the inhibition in series [4] was 10%.

As for `CCC1(CCCCN2CCN(c3ccc(Cl)cc3)CC2)C(=O)Nc2cc(F)c(Cl)cc21` (centres undefined), the values for the Ratio Ki in series [5] and in series [6] were above 100 and 19, respectively. For the same compound, the Ki in series [1] stood at 10 nM; in series [3], 191 nM. Moreover, the remaining at 1 h is 18% in series [7] and 10% in series [8]. The inhibition in series [4] turned out to be 0%.

Take `O=C1Nc2ccc(F)cc2C1CCCCN1CCN(c2ccccc2)CC1` (centres undefined): the Ki turned out to be 47 nM in series [1] and 20 nM in series [3].

`CCC1(CCCCN2CCN(c3ccccn3)CC2)C(=O)Nc2ccccc21` (centres undefined): the values for the Ki in series [1], in series [2] and in series [3] were 4 nM, 55 nM and 150 nM, respectively.

For `O=C1Nc2ccc(F)cc2C1CCCCN1CCN(c2ccc(Cl)cc2)CC1` (centres undefined), the Ratio Ki was above 100 in series [5] and 3 in series [6]. In addition, the inhibition constant Ki in series [1] was 40 nM; in series [3] it was 116 nM. The figures for the remaining at 1 h in series [7] and in series [8] were 28% and 44%, respectively. This compound also showed an inhibition in series [4] of 0%.

Turning to `O=C1Nc2c(Cl)cc(Cl)cc2C1CCCCN1CCN(c2ccc(Cl)cc2)CC1` (centres undefined), the Ki in series [1] turned out to be 107 nM; in series [3], 757 nM.

Consider `CCC1(CCCCN2CC=C(c3cccc(Cl)c3)CC2)C(=O)Nc2ccc(F)cc21` (centres undefined), for which the values for the Ki in series [1], in series [2] and in series [3] were 52 nM, 123 nM and 140 nM, respectively.

Regarding `CCC1(CCCCN2CCN(c3cccc(Cl)c3)CC2)C(=O)Nc2cc(F)c(Cl)cc21` (centres undefined), the Ratio Ki in series [5] is above 100; in series [6], 13. The compound further returned a Ki in series [3] of 117 nM. In addition, the values for the remaining at 1 h in series [7] and in series [8] were 16% and 46%, respectively. This compound also yielded an inhibition in series [4] of 16%.

As a reminder, the Ki is the equilibrium dissociation constant of an inhibitor or competing ligand from its target. The low end stands for higher affinity, the high end for lower affinity. As usually defined, the inhibition is the percentage by which the read-out fell short of the control.
